Hits are enriched below; roughly 1.7% of the tested compounds scored in any of these assays.
procasp7 counter: activates human procaspase-7, counter-screen for procaspase-3 activators; 330,000 tested, 0.093% active; recombinant procaspase-7, Ac-DEVD-pNA absorbance 405 nm; D23A/D198A/D206A triple mutant, cannot self-cleave; scale: DMSO 0, 5 µM enzyme 100; activation, % at 8.5 µM; AID 463210; P55210;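 active means percent activation above the screen-wide mean plus 3 SD, cut at about 25% in these data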
Target sequence (P55210 whole entry D23A/D198A/D206A): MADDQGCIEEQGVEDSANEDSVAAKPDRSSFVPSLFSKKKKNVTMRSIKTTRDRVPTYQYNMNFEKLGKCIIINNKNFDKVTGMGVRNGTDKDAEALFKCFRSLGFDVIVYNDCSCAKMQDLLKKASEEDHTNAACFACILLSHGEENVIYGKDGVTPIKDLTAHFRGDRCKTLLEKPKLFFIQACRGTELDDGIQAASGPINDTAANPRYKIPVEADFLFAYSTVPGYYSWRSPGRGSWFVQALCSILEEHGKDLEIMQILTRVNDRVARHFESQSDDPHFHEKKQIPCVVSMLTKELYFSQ
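Material: Procaspase-7 triple mutant (PC-7 D3A) | Quantity: 2 µM procaspase-7 mutant as dispensed | Reagent: DEVD-pNA substrate | Times: 1 h preincubation, 2 h reaction | Technique: 405 nm absorbance of p-nitroaniline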
procasp3 activ: activates human procaspase-3. P42574. recombinant procaspase-3 D3A, Ac-DEVD-pNA absorbance 405 nm. activation, % at 8.5 µM. 330,000 tested, 0.11% active. AID 463141;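 active means activation above the mean of all tested compounds plus 3 SD, cut at about 21% in these data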
Target sequence (P42574 whole entry D9A/D28A/D175A): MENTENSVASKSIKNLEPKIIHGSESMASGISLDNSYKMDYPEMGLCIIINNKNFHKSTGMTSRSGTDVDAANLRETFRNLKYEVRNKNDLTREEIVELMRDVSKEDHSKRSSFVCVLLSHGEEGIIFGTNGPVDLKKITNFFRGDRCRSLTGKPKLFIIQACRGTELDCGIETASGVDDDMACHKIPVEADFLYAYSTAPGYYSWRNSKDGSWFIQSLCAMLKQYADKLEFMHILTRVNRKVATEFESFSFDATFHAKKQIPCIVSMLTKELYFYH
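Test system: Procaspase-3 D3A mutant, all three cleavage aspartates alanine | Dosing: Single dose, 8.5 µM nominal compound, 0.8% DMSO | Schedule: 1 h preincubation, 2 h reaction | Technique: 405 nm absorbance of p-nitroaniline, reads at 0 and 120 min | Repeats: One well per compound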
VIM-2 inh: inhibitors of Pseudomonas aeruginosa VIM-2 metallo-beta-lactamase | purified VIM-2, nitrocefin hydrolysis, epi-absorbance fluorescence | inhibition, % at 5.6 µM | 290,000 tested, 0.89% active;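 active means inhibition above the mean of all tested compounds plus 3 SD, cutoff set per screening run, cut at about 7.5% in these data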;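 further: red hydrolysis product quenches plate fluorescence so inhibitors raise well fluorescence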
PolyA inhibitor: yeast polyadenylation inhibition; 300,000 tested, 0.02% active; S. cerevisiae SKY197-pL101 polyadenylation reporter, beta-gal luminescence; efflux-impaired pdr1/pdr3 knockout yeast; score 100 = 6 SD above DMSO; activity score, % at 12 µM;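 active means lowest replicate activity score at least 50, where 100 means six control SD above control mean; inconclusive means lowest score under 50 but half or more replicates reach 50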;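 further: yeast exposed to compound for 9 h at 30 °C; higher score means more reporter readthrough which indicates perturbed polyadenylation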
IMP-1 inh: inhibitors of Pseudomonas aeruginosa IMP-1 metallo-beta-lactamase. purified IMP-1, nitrocefin hydrolysis, epi-absorbance fluorescence. inhibition, % at 5.6 µM. 290,000 tested, 0.45% active. AID 1556;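 active means inhibition above the mean plus 3 SD of all compounds in the same screening run, cut at about 4.5% in these data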
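System: purified recombinant IMP-1 beta-lactamase. Medium: Zinc- and detergent-supplemented HEPES buffer, pH 7.1. Compound: one 5.6 µM dose […]. Schedule: 15 min preincubation plus 25 min reaction at 25 °C. Technique: Epi-absorbance fluorescence, 480 nm excitation, 530 nm emission.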
Neddylation inh: inhibitors of human cullin neddylation; TR-FRET cullin neddylation, biochemical; P61081+Q13564; 360,000 tested, 0.58% active; calls only at 25 µM; AID 651699; in the data active means inhibition above about 36%
Neddyl conf: cullin neddylation inhibition, confirmation. shares compounds with Neddylation inh. TR-FRET cullin neddylation biochemical assay. calls only at 25 µM. 1,800 tested, 13% active. AID 652217; in the data active means inhibition above about 40%;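 further: neddylation substrate is the cullin 1 ring ligase complex with SKP2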
Calls only.

For CCOc1ccc(NC(=O)Cn2c(=O)oc3ccccc32)cc1 the results were procasp7 counter inactive, procasp3 activ inactive, VIM-2 inh inactive, PolyA inhibitor inactive, IMP-1 inh inactive and Neddylation inh inactive.
`O=C(c1cc(-c2ccc(Br)cc2)on1)N1CCCC1` gave procasp7 counter inactive, procasp3 activ inactive, VIM-2 inh inactive, PolyA inhibitor inactive, IMP-1 inh inactive and Neddylation inh inactive.
For COC(=O)CSc1ccc2c(N)c(C(=O)OC)sc2c1 the results were procasp7 counter inactive, procasp3 activ inactive, VIM-2 inh inactive, PolyA inhibitor inactive, IMP-1 inh inactive, Neddylation inh active and Neddyl conf active.
`CCSC1=C(C#N)C(CC(C)C)C2=C(CCCC2=O)N1` (stereo unspecified) gave procasp7 counter inactive, procasp3 activ inactive, VIM-2 inh inactive, PolyA inhibitor inactive, IMP-1 inh inactive, Neddylation inh active and Neddyl conf inactive.
Screening O=C(COc1ccccc1)Nn1c(-c2ccccc2)nc2ccccc2c1=O returned procasp7 counter inactive, procasp3 activ inactive, VIM-2 inh inactive, PolyA inhibitor inactive, IMP-1 inh inactive and Neddylation inh inactive.
Screening O=C(N/N=C/c1cccn1-c1ccc(O)cc1)c1cccc2ccccc12 returned procasp7 counter inactive, procasp3 activ inactive, VIM-2 inh inactive, PolyA inhibitor inactive, IMP-1 inh inactive, Neddylation inh active and Neddyl conf inactive.
Screening COc1cc(OC)cc(-c2oc3cccnc3c2C#CCCO)c1 returned procasp7 counter inactive, procasp3 activ inactive, VIM-2 inh inactive, PolyA inhibitor inactive, IMP-1 inh inactive, Neddylation inh active and Neddyl conf active.
Screening Cc1ccccc1Nc1c(-c2cccnc2)nc2ccccn12 returned procasp7 counter inactive, procasp3 activ inactive, VIM-2 inh inactive, PolyA inhibitor inactive, IMP-1 inh inactive, Neddylation inh active and Neddyl conf inactive.
`Cc1ccccc1CS(=O)(=O)Cc1ccc(C(=O)NCC2CCCO2)o1` (stereo unspecified) gave procasp7 counter inactive, procasp3 activ inactive, VIM-2 inh inactive, PolyA inhibitor inactive, IMP-1 inh inactive and Neddylation inh inactive.
For O=[N+]([O-])c1ccccc1/C=C/C=N/n1c(-c2cc(-c3ccccc3)n[nH]2)n[nH]c1=S the results were procasp7 counter inactive, procasp3 activ inactive, VIM-2 inh inactive, PolyA inhibitor inactive, IMP-1 inh inactive, Neddylation inh active and Neddyl conf inactive.
`Cc1ccc(C(C(=O)NCC2CCCO2)N(C(=O)c2snc(C(N)=O)c2N)c2ccc(F)cc2)o1` (stereo unspecified) gave procasp7 counter inactive, procasp3 activ inactive, VIM-2 inh inactive, PolyA inhibitor inactive, IMP-1 inh inactive, Neddylation inh active and Neddyl conf active.
CC(=O)c1sc(NC(=O)C(C)C)nc1C was read as procasp7 counter inactive, procasp3 activ inactive, VIM-2 inh inactive, PolyA inhibitor inactive, IMP-1 inh inactive and Neddylation inh inactive.
COc1cc(/C=C/C2=NNC(=O)CC2)cc(OC)c1OC was read as procasp7 counter inactive, procasp3 activ inactive, VIM-2 inh inactive, PolyA inhibitor inactive, IMP-1 inh inactive, Neddylation inh active and Neddyl conf inactive.
For Nc1cccc2c(=O)[nH][nH]c(=O)c12 the results were Neddylation inh active and Neddyl conf active.
For O=C(CCCN1C(=O)c2cccc3cccc(c23)C1=O)NCc1cccnc1 the results were procasp7 counter inactive, procasp3 activ inactive, VIM-2 inh inactive, PolyA inhibitor inactive, IMP-1 inh inactive and Neddylation inh inactive.
CCN(CC)c1ccc2nc3ccc(N)cc3[n+](-c3ccccc3)c2c1 was read as Neddylation inh inactive.
Screening CC(Cc1ccccc1)=NNS(=O)(=O)c1ccc([N+](=O)[O-])cc1 returned Neddylation inh inactive.
For CCCCC(=O)N1C/C=C\C(c2ccc(OC)cc2)N(Cc2ccc(F)cc2)C(=O)[C@H]1Cc1ccccc1 (stereo partly specified) the results were procasp7 counter inactive, procasp3 activ inactive, PolyA inhibitor inactive and Neddylation inh inactive.
`CC1(C)Oc2ccc3ccc(=O)oc3c2/C(=C/O)C1=O` gave procasp7 counter inactive, procasp3 activ inactive, VIM-2 inh inactive, PolyA inhibitor inactive, IMP-1 inh inactive, Neddylation inh active and Neddyl conf inactive.
Screening CCn1cc(C(=O)NCCC(C)C)c(=O)c2cc(F)c(N3CCN(C)CC3)cc21 returned procasp7 counter inactive, procasp3 activ inactive, VIM-2 inh inactive, PolyA inhibitor inactive, IMP-1 inh inactive and Neddylation inh active.
Screening Cc1c(Cl)ccc2sc(NC(=O)c3ccco3)nc12 returned procasp7 counter inactive, procasp3 activ inactive, VIM-2 inh inactive, PolyA inhibitor inactive, IMP-1 inh inactive, Neddylation inh active and Neddyl conf inactive.
CCOC(=O)COc1cccc2c(=O)n(CC(=O)NCc3ccc4c(c3)OCO4)ccc12 was read as procasp7 counter inactive, procasp3 activ inactive, VIM-2 inh inactive, PolyA inhibitor inactive, IMP-1 inh inactive and Neddylation inh inactive.
Screening NC(=O)c1c(NC(=O)c2cccc(N3C(=O)CCC3=O)c2)sc2c1CCCCC2 returned procasp7 counter inactive, procasp3 activ inactive, VIM-2 inh inactive, PolyA inhibitor inactive, IMP-1 inh inactive and Neddylation inh active.
Screening CC1CCCC(NC(=O)COC(=O)c2cccnc2Cl)C1C (stereo unspecified) returned procasp7 counter inactive, procasp3 activ inactive and Neddylation inh inactive.
COc1ccc(C(=O)Nc2ccc3oc(-c4cccnc4)nc3c2)cc1OC was read as procasp7 counter inactive, procasp3 activ inactive, VIM-2 inh inactive, PolyA inhibitor inactive, IMP-1 inh inactive and Neddylation inh active.
For CCOC(=O)c1cnc2c(C(=O)OC)cccc2c1NCc1ccco1 the results were procasp7 counter inactive, procasp3 activ inactive, VIM-2 inh inactive, PolyA inhibitor inactive, IMP-1 inh inactive, Neddylation inh active and Neddyl conf inactive.
For N#Cc1ncc(-c2ccc3c(c2)OCCOCCOCCOCCO3)nc1C#N the results were procasp7 counter inactive, procasp3 activ inactive, VIM-2 inh inactive, PolyA inhibitor inactive, IMP-1 inh inactive, Neddylation inh active and Neddyl conf inactive.
For Cn1cnnc1SC1CCCCC1NS(=O)(=O)c1ccc(Cl)cc1 (stereo unspecified) the results were procasp7 counter inactive, procasp3 activ inactive, VIM-2 inh inactive, PolyA inhibitor inactive, IMP-1 inh inactive and Neddylation inh inactive.
Screening Cc1nn2c(C)nc3sc4c(c3c2nc1=O)CC(C)(C)OC4 returned procasp7 counter inactive, procasp3 activ inactive, VIM-2 inh inactive, PolyA inhibitor inactive, IMP-1 inh inactive, Neddylation inh active and Neddyl conf inactive.
CCn1c(COc2ccc(C)cc2)nnc1SCc1nc2ccccc2[nH]1 was read as procasp7 counter inactive, procasp3 activ inactive, VIM-2 inh inactive, PolyA inhibitor inactive, IMP-1 inh inactive and Neddylation inh inactive.

From PubChem
